We go through 1 molecule from ChEMBL document CHEMBL1687758, “Azithromycin alters macrophage phenotype and pulmonary compartmentalization during lung infection with Pseudomonas” (2010).

The subject of assay [1] is Mus musculus. As to the kind of experiment: Immunomodulatory activity in Pseudomonas aeruginosa M57-15 infected C57BL/6 mouse lung assessed as CD11b+c+ cell expression level in lung digest at 0.16 g/kg, po measured after 7 days by flow cytometry (reference value: 5.16 +/- 1.09 %). It is filed as functional. The method in brief: (§1)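 Oral gavage of 0.16 g/kg daily (2% methylcellulose vehicle) began 4 days before intratracheal bead infection (1 × 105 to 2 × 10^5 CFU). On days 3, 7 and 14, cells were taken from lavage (0.3 mM EDTA buffer) and from collagenase/DNase lung digest (1 h, 37°C). Cells were stained for CD11b, CD11c, Gr-1, CD4, CD80, MHC-II and MR, with more than 50,000 events acquired. Counts were gated percent × manual cell count.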

Assay [2] relates to Mus musculus. The assay is described as follows: Immunomodulatory activity in Pseudomonas aeruginosa M57-15 infected C57BL/6 mouse lung assessed as CD11b-c+ cell expression level in lung digest at 0.16 g/kg, po measured after 7 days by flow cytometry (reference value: 29.15 +/- 3.98 %). It is filed as functional. In a few lines: as §1
For orientation: Flow cytometry measures light scatter and fluorescence of single cells or particles in a stream.

The subject of assay [3] is Mus musculus. As to the kind of experiment: Immunomodulatory activity in Pseudomonas aeruginosa M57-15 infected C57BL/6 mouse lung assessed as CD11b-c+ cell expression level in lung lavage fluid at 0.16 g/kg, po measured after 3 days by flow cytometry (reference value: 47.01 +/- 33.74 %). It is filed as functional. In a few lines: as §1
Assay [4] deals with Mus musculus. The assay is described as follows: Immunomodulatory activity in Pseudomonas aeruginosa M57-15 infected C57BL/6 mouse lung assessed as decrease of IFN-gamma production in CD11b+ cells in lung lavage fluid at 0.16 g/kg, po measured after 7 days by flow cytometry. It is filed as functional, organism-based. The method in brief:
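The first 1-ml lavage wash was frozen at −80°C. Samples diluted 5-fold were incubated 3 h at room temperature with capture beads for a cytometric bead array (IL-12p70, CCL2, TNF-α, IL-10, IFN-γ, IL-6) plus a PE-conjugated detection antibody. Fluorescence was read by flow cytometry against standard curves. Mice had daily oral 0.16 g/kg from 4 days before intratracheal infection.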

Activity calls are given as the source filed them. The calls are words filed in the database; no cut-off is given here.

For the molecule `CC[C@H]1OC(=O)[C@H](C)[C@@H](O[C@H]2C[C@@](C)(OC)[C@@H](O)[C@H](C)O2)[C@H](C)[C@@H](O[C@@H]2O[C@H](C)C[C@H](N(C)C)[C@H]2O)[C@](C)(O)C[C@@H](C)CN(C)[C@H](C)[C@@H](O)[C@]1(C)O` [AZITHROMYCIN], the values for the Activity in assay [1], in assay [2] and in assay [3] were 17.1%, 20.36% and 34.84%, respectively. In assay [4], the result was inactive.
